Measured values of several laboratories.
Lines come from different studies, so protocols differ.
Target: Calcium/calmodulin-dependent protein kinase type II subunit beta (CAMK2B, Homo sapiens, UniProt Q13554)

SMILES	effect on	mode	method	concentration	measurement	value
C#Cc1n[nH]c2c(-c3cn(C(C)c4ccccn4)c(=O)[nH]c3=O)cc(F)cc12 (centres unmarked)	enzyme activity	inhibitor	–	1 µM	inhibition	4.3%
Cc1nn(C)cc1-c1nc2c(N3CCN(Cc4ccc(Cl)cc4)CC3)c(Cl)cnc2[nH]1	binding	–	competition with immobilised ligand	1 µM	remaining binding	94%
Cn1cncc1[C@@](O)(COc1ccc(C#N)cc1-c1ccc(OC(F)(F)F)cc1)c1ccc(C#N)cc1	cell-free assay	–	competition with immobilised ligand	1 µM	remaining binding	90%
Cn1cc(-c2cccc(N3CCc4c(sc5c4CC(C)(C)C5)C3=O)c2CO)cc(Nc2ccncn2)c1=O	enzyme activity	inhibitor	–	1 µM	inhibition	12%
Nc1ncc(-c2nc(N3CCOCC3)nc(N3CCOCC3)n2)c(C(F)F)n1	binding	–	competition with immobilised ligand	10 µM	remaining binding	69%
N#CC1(c2ccccn2)CCN(Cc2cc(C(=O)O)c(=O)n3ccccc23)CC1	cell-free assay	–	competition with immobilised ligand	1 µM	remaining binding	100%
O=c1[nH]c2ccccc2n1C1CCN(Cc2ccc(-c3[nH]c4cc5ncnc5cc4nc3-c3ccccc3)cc2)CC1	enzyme activity	–	–	0.5 µM	remaining activity	104%
C#Cc1n[nH]c2c(-c3cn([C@@H](C)c4ccccc4)c(=O)[nH]c3=O)cc(F)cc12	enzyme activity	inhibitor	–	0.1 µM	inhibition	6.5%
Cn1cc(-c2cc(F)cc(N3CCn4c(cc5c4CCCC5)C3=O)c2CO)cc(Nc2ccc(N3CCN(C4COC4)CC3)cn2)c1=O	enzyme activity	inhibitor	–	0.1 µM	inhibition	7%
CC(C)(C)c1cc(C=C(C#N)C#N)cc(Br)c1O	enzyme activity	inhibitor	–	0.5 µM	remaining activity	99.3%
COc1ncccc1-c1cnn2ccc(N3CCN(C(=O)OC(C)C)CC3)nc12	binding	–	competition with immobilised ligand	1 µM	remaining binding	81%
